Measured values taken from ChEMBL document CHEMBL1131232, “New azole antifungals. 3. Synthesis and antifungal activity of 3-substituted-4(3H)-quinazolinones” (J Med Chem, 1998).
In brackets after ≈: the same amount, converted by molar mass.

Experiments:
Type in all cases: functional
Candida albicans [1] = test: In vivo antifungal activity against murine candidosis model after peroral administration with 0.5 mg/kg at various time intervals. (percent protection for 100% mortality with untreated group); conditions: route oral
In short: (§1)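 Groups of 10 male mice were infected iv with 0.2 mL of C. albicans at 2 to 8×10^7 cfu/mL. Drug was given orally as a suspension in 1% Tween + 0.2% carboxymethylcellulose at 1, 4 and 24 h post-infection; controls got vehicle only. Survival was scored on days 3, 5, 7 and 9. Read-out was % survival on the day all untreated controls died, or on the day all mice given fluconazole at the same dose died.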

[2] = In vitro for antifungal activity against 10 yeasts
In short: (§2)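 Agar dilution on Kimmig's agar with 0.5% glycerol, using ATCC strains or clinical isolates. Drug stocks were 800 μg/mL in 50% ethanol, tested as 2-fold dilutions from 80 to 0.03 μg/mL. Inocula were 10⁵ cfu/mL. […] Geometric means took >80 as 160 and ≤0.03 as 0.03.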

[3] = In vitro antifungal activity against 6 filamentous fungi; in short: as §2
Candida albicans [4] = test: In vivo antifungal activity against murine candidosis model after peroral administration with 0.5 mg/kg at various time intervals. (percent protection for 100% mortality with fluconazole-treated group.); conditions: route oral; in short: as §1
Candida albicans [5] = test: In vivo antifungal activity against murine candidosis model after peroral administration with 1 mg/kg at various time intervals. (percent protection for 100% mortality with fluconazole-treated group.); conditions: route oral; in short: as §1
Candida albicans [6] = test: In vivo antifungal activity against murine candidosis model after peroral administration with 1 mg/kg at various time intervals. (percent protection for 100% mortality with untreated group); conditions: route oral; in short: as §1

| SMILES | Protection (Candida albicans [1]) [%] | MIC ([2]; read-out: MIC) [µg/mL] | MIC ([3]; read-out: MIC) [µg/mL] | Protection (Candida albicans [4]) [%] | Protection (Candida albicans [5]) [%] | Protection (Candida albicans [6]) [%] | MIC [2] [µg/mL] | MIC [3] [µg/mL] |
| --- | --- | --- | --- | --- | --- | --- | --- | --- |
| C[C@@H](n1cnc2cc(OCCF)ccc2c1=O)[C@](O)(Cn1cncn1)c1ccc(F)cc1F | 0 | 1.4 (≈ 3.05 µM) | 28 (≈ 60.9 µM) | 0 |  |  |  |  |
| CCC(CC)n1ncn(-c2ccc(N3CCN(c4ccc5ncn([C@H](C)[C@](O)(Cn6cncn6)c6ccc(F)cc6F)c(=O)c5c4)CC3)cc2)c1=O | 0 | 3.7 (≈ 5.21 µM) | 28 (≈ 39.4 µM) | 0 |  |  |  |  |
| CC[C@H]([C@H](C)O)n1ncn(-c2ccc(N3CCN(c4ccc5c(=O)n([C@H](C)[C@](O)(Cn6cncn6)c6ccc(F)cc6F)cnc5c4)CC3)cc2)c1=O |  | 32 (≈ 44 µM) | > 80 |  |  |  |  |  |
| C[C@@H](n1cnc2cc(N3CCOCC3)ccc2c1=O)[C@](O)(Cn1cncn1)c1ccc(F)cc1F | 20 | 1.9 (≈ 3.94 µM) | 35 (≈ 72.5 µM) | 0 |  |  |  |  |
| C[C@@H](n1cnc2c(Cl)cc(Cl)cc2c1=O)[C@](O)(Cn1cncn1)c1ccc(F)cc1F |  | 1.7 (≈ 3.65 µM) | > 80 |  | 0 | 100 |  |  |
| Cc1cccc2ncn([C@H](C)[C@](O)(Cn3cncn3)c3ccc(F)cc3F)c(=O)c12 |  | 2.6 (≈ 6.32 µM) | 40 (≈ 97.2 µM) |  | 0 | 0 |  |  |
| C[C@@H](n1cnc2cc3ccccc3cc2c1=O)[C@](O)(Cn1cncn1)c1ccc(F)cc1F |  | 0.4 (≈ 0.894 µM) | 45 (≈ 101 µM) |  | 0 | 30 |  |  |
| C[C@@H](n1cnc2cc(F)c(F)cc2c1=O)[C@](O)(Cn1cncn1)c1ccc(F)cc1F |  | 1.7 (≈ 3.92 µM) | 70 (≈ 162 µM) |  | 0 | 10 |  |  |
| Cc1cc(Br)c2ncn([C@H](C)[C@](O)(Cn3cncn3)c3ccc(F)cc3F)c(=O)c2c1 |  | 2.1 (≈ 4.28 µM) | > 80 |  | 0 | 0 |  |  |
| C[C@@H](n1cnc2cc(N)c(F)cc2c1=O)[C@](O)(Cn1cncn1)c1ccc(F)cc1F |  | 8.7 (≈ 20.2 µM) | 50 (≈ 116 µM) |  |  |  |  |  |
| C[C@@H](n1cnc2ccc(Cl)cc2c1=O)[C@](O)(Cn1cncn1)c1ccc(F)cc1F |  | 1 (≈ 2.32 µM) | 50 (≈ 116 µM) |  | 0 | 40 |  |  |
| C[C@@H](n1cnc2cccc(Cl)c2c1=O)[C@](O)(Cn1cncn1)c1ccc(F)cc1F |  | 3.1 (≈ 7.18 µM) | 71 (≈ 164 µM) |  | 0 | 0 |  |  |
| Cc1cc(C)c2ncn([C@H](C)[C@](O)(Cn3cncn3)c3ccc(F)cc3F)c(=O)c2c1 |  | 3.8 (≈ 8.93 µM) | > 80 |  | 0 | 0 |  |  |
| C[C@@H](n1cnc2ccc(F)cc2c1=O)[C@](O)(Cn1cncn1)c1ccc(F)cc1F |  | 2.4 (≈ 5.78 µM) | > 80 |  | 0 | 0 |  |  |
| C[C@@H](n1cnc2cc(NC(=O)C(F)(F)F)c(F)cc2c1=O)[C@](O)(Cn1cncn1)c1ccc(F)cc1F |  | 8.1 (≈ 15.4 µM) | 80 (≈ 152 µM) |  |  |  |  |  |
| C[C@@H](n1cnc2ccc(Br)cc2c1=O)[C@](O)(Cn1cncn1)c1ccc(F)cc1F |  | 1.6 (≈ 3.36 µM) | 45 (≈ 94.5 µM) |  | 0 | 100 |  |  |
| C[C@@H](n1cnc2cc(NN)ccc2c1=O)[C@](O)(Cn1cncn1)c1ccc(F)cc1F |  | 15 (≈ 35.1 µM) | > 80 |  |  |  |  |  |
| C[C@@H](n1cnc2cc(Oc3ccc(Cl)cc3)ccc2c1=O)[C@](O)(Cn1cncn1)c1ccc(F)cc1F | 100 | 0.7 (≈ 1.34 µM) | 7.1 (≈ 13.6 µM) | 80 |  |  |  |  |
| C[C@@H](n1cnc2cccc(F)c2c1=O)[C@](O)(Cn1cncn1)c1ccc(F)cc1F |  | 4.3 (≈ 10.4 µM) | 57 (≈ 137 µM) |  | 0 | 0 |  |  |
| C[C@@H](n1cnc2cc(N3CCN(C)CC3)ccc2c1=O)[C@](O)(Cn1cncn1)c1ccc(F)cc1F | 20 | 19 (≈ 38.3 µM) | > 80 | 0 |  |  |  |  |

| SMILES | Protection (Candida albicans [1]) [%] | MIC ([2]; read-out: MIC) [µg/mL] | MIC ([3]; read-out: MIC) [µg/mL] | Protection (Candida albicans [4]) [%] | Protection (Candida albicans [5]) [%] | Protection (Candida albicans [6]) [%] | MIC [2] [µg/mL] | MIC [3] [µg/mL] |
| --- | --- | --- | --- | --- | --- | --- | --- | --- |
| C[C@@H](n1cnc2cc(Cl)ccc2c1=O)[C@](O)(Cn1cncn1)c1ccc(F)cc1F (stereo in doubt; 75) [ALBACONAZOLE] |  |  |  |  |  |  | 1 (≈ 2.32 µM) | 33 (≈ 76.4 µM) |
| C[C@@H](n1cnc2cc(S(C)(=O)=O)ccc2c1=O)[C@](O)(Cn1cncn1)c1ccc(F)cc1F | 100 | 11 (≈ 23.1 µM) | > 80 | 80 |  |  |  |  |
| C[C@@H](n1cnc2cc(-n3cncn3)ccc2c1=O)[C@](O)(Cn1cncn1)c1ccc(F)cc1F | 70 | 6.6 (≈ 14.2 µM) | 80 (≈ 172 µM) | <50 |  |  |  |  |
| C[C@@H](n1cnc2cc(C(=N)NS(N)(=O)=O)ccc2c1=O)[C@](O)(Cn1cncn1)c1ccc(F)cc1F | 0 | 40 (≈ 77.1 µM) | > 80 | 0 |  |  |  |  |
| C[C@@H](n1cnc2ccccc2c1=O)[C@](O)(Cn1cncn1)c1ccc(F)cc1F |  | 1.2 (≈ 3.02 µM) | 8.9 (≈ 22.4 µM) |  | 0 | 10 |  |  |
| Cc1nc2cc(Cl)ccc2c(=O)n1[C@H](C)[C@](O)(Cn1cncn1)c1ccc(F)cc1F |  | 6.6 (≈ 14.8 µM) | 36 (≈ 80.7 µM) |  |  |  |  |  |
| C[C@@H](n1cnc2c(Br)cc(Br)cc2c1=O)[C@](O)(Cn1cncn1)c1ccc(F)cc1F |  | 2.6 (≈ 4.68 µM) | > 80 |  | 0 | 10 |  |  |
| C[C@@H](n1cnc2cc(OCC(F)(F)F)ccc2c1=O)[C@](O)(Cn1cncn1)c1ccc(F)cc1F | 100 | 1 (≈ 2.02 µM) | 15 (≈ 30.3 µM) | 100 |  |  |  |  |
| C[C@@H](n1cnc2cc(C(F)(F)F)ccc2c1=O)[C@](O)(Cn1cncn1)c1ccc(F)cc1F | 100 | 0.7 (≈ 1.5 µM) | 2.2 (≈ 4.73 µM) | 60 |  |  |  |  |
| C[C@@H](n1cnc2cc(N(C)C)c(F)cc2c1=O)[C@](O)(Cn1cncn1)c1ccc(F)cc1F |  | 1.4 (≈ 3.05 µM) | 22 (≈ 48 µM) |  | 0 | 0 |  |  |
| C[C@@H](n1cnc2cc(N3CCN(c4ccc([N+](=O)[O-])cc4)CC3)ccc2c1=O)[C@](O)(Cn1cncn1)c1ccc(F)cc1F |  | 7.9 (≈ 13.1 µM) | > 80 |  |  |  |  |  |
| C[C@@H](n1cnc2cc(OCC(F)F)ccc2c1=O)[C@](O)(Cn1cncn1)c1ccc(F)cc1F | 100 | 1.4 (≈ 2.93 µM) | 25 (≈ 52.4 µM) | 0 |  |  |  |  |
| C[C@@H](n1cnc2cc(N3CCOC3=O)ccc2c1=O)[C@](O)(Cn1cncn1)c1ccc(F)cc1F |  | 8.7 (≈ 18 µM) | 80 (≈ 166 µM) |  |  |  |  |  |
| Cc1cccc2c(=O)n([C@H](C)[C@](O)(Cn3cncn3)c3ccc(F)cc3F)cnc12 |  | 2.3 (≈ 5.59 µM) | 80 (≈ 194 µM) |  | 0 | 10 |  |  |
| C[C@@H](n1cnc2cc(-n3ncnn3)ccc2c1=O)[C@](O)(Cn1cncn1)c1ccc(F)cc1F |  | 1.5 (≈ 3.22 µM) | 57 (≈ 122 µM) |  |  |  |  |  |
| C[C@@H](n1cnc2cc(NCc3ccccc3)ccc2c1=O)[C@](O)(Cn1cncn1)c1ccc(F)cc1F | 40 | 1.2 (≈ 2.39 µM) | 11 (≈ 21.9 µM) | 0 |  |  |  |  |
| C[C@@H](n1cnc2cc(C#N)ccc2c1=O)[C@](O)(Cn1cncn1)c1ccc(F)cc1F |  | 0.8 (≈ 1.89 µM) | 3.5 (≈ 8.29 µM) |  | 0 | 10 |  |  |
| Cc1ccc2ncn([C@H](C)[C@](O)(Cn3cncn3)c3ccc(F)cc3F)c(=O)c2c1 |  | 1.4 (≈ 3.4 µM) | 45 (≈ 109 µM) |  | 0 | 40 |  |  |
| C[C@@H](n1cnc2cc(C(N)=O)ccc2c1=O)[C@](O)(Cn1cncn1)c1ccc(F)cc1F |  | 25 (≈ 56.8 µM) | > 80 |  |  |  |  |  |
